From article PMC9187044 (Environmental Toxicology and Chemistry, 2021)
Entries after “also recorded” stand apart in the source; their conditions may differ. Like-named read-outs stand apart in the source and are kept apart here.

How the values were obtained:
[1] = Rainbow trout liver S9 substrate depletion assay; format: in vitro ADME, rainbow trout (Oncorhynchus mykiss); settings: for Depletion / biotransformation in RT-S9 assay (in words): active RT-S9, tested individually, up to 2 h
[2] = human liver microsomes; ref Seguin et al., 2019; cited from earlier work
[3] = ref Chen et al., 2016, cited from earlier work; for CLint,in vivo: RT-S9
[4] = Cofactor-limited depletion of T12 in RT-S9 assay; format: in vitro ADME, rainbow trout (Oncorhynchus mykiss)
How it was run: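 Pooled liver S9 from five trout, 2 mg/ml protein, in 100 mM PPBS pH 7.8 with 10 μg/ml alamethicin, at 11 °C; substrate starts at about 1.0 µM. Duplicate six-sample time series over 60 min, either with no added cofactors, NADPH (2 mM) alone, NADPH plus UDPGA (2 mM), GSH (5 mM) or PAPS (0.1 mM), or all cofactors. Parent and N-demethyl product measured by LC–MS/MS.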

[5] = RT-S9 substrate depletion assay, cationic surfactants tested as mixtures of six; format: in vitro ADME, rainbow trout (Oncorhynchus mykiss); settings: for Clearance rate in mixture compared with single-compound assay (in words): Mixture 1; for CLint,in vivo lower in mixture than tested individually: Mixture 2
[6] = Baseline equilibrium BCF predicted from DMLW and phospholipid content; parameters: species or system fish; settings: fML of 1%
[7] = N-demethylation metabolite formation in RT-S9 assay; format: in vitro ADME, rainbow trout (Oncorhynchus mykiss); settings: for 1° alkylamine product present at last time point as % of removed parent: 120 min; for Time of peak concentration of 2° alkylamine metabolite: 2-h RT-S9 assay
How it was run: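 Trout liver S9 (2 mg/ml protein) with 2 mM NADPH, 2 mM UDPGA, 0.1 mM PAPS, 5 mM GSH and alamethicin, pH 7.8, 11 °C; substrate starts at about 1.0 µM. Sampled at 0, 20, 40, 60, 90 and 120 min and quenched in ice-cold acetonitrile. N-demethylated products scanned by LC–MS/MS and quantified against external standards. Metabolite mass divided by parent mass removed at the same time point.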

[8] = In vitro half-life with human liver microsomes; format: in vitro ADME
[9] = 14C-labeled, 1.1 × 10^6 cells/ml, by 2.5 h; ref Bernhard et al., 2006; cited from earlier work

CCCCCCCCCCCCCCN [P14, Tetradecylamine]
Depletion / biotransformation in RT-S9 assay (in words) [1]: No significant depletion

CCCCCCCCCC[N+](C)(C)Cc1ccccc1.[Cl-] [BAC10]
In vitro half-life [2]: 1 min

CCCCCCCCCCCC(=O)OCCN [P12‐Ac, 2-aminoethyl laurate]
Clearance rate relative to alkylamine analog P12 ([1]; RT-S9 assay): 10 times higher

CCCCCCCCCCCCCCCC[N+](C)(C)Cc1ccccc1 [BAC16]
In vitro half-life [2]: 15 min

CCCCCCCCCCCCN(C)C [T12, N,N-Dimethyldodecylamine]
CLint,in vivo [3]: 472 ml h^–1 g liver^–1
Depletion / biotransformation in RT-S9 assay (in words) [1]: reduced below the limit of quantitation
CLint,in vivo ([4]; RT-S9 with only NADPH added): 224 ml h^–1 g liver^–1
Clearance (in words) ([4]; UDPGA or GSH in combination with NADPH, vs NADPH only): did not result in increased clearance
Depletion (in words) ([4]; active RT-S9, no added cofactors): no significant depletion

CCCCCCCCCCCCCN(C)C [T13, N,N-Dimethyltridecylamine]
Clearance rate in mixture compared with single-compound assay (in words) [5]: not significantly different

CCCCCCCCCCCCCCN(C)C [T14, N,N-Dimethyltetradecylamine]
Factor by which BCFbaseline estimate exceeds empirical BCF or BAF [6]: 3.1

CCCCCCCCCCNC [S10, N-Methyldecylamine]
1° alkylamine product present at last time point as % of removed parent [7]: 10%

CCCCCCCCN(C)C [T8, N,N-Dimethyloctylamine]
CLint,in vivo [3]: 184 ml h^–1 g liver^–1

CCCCCCCCNC [S8]
Depletion / biotransformation in RT-S9 (in words) [3]: negligible depletion

CCCCCCCCCN [P9, Nonylamine]
Clearance rate in mixture compared with single-compound assay (in words) [5]: not significantly different

CCCCCCCCCCCCCCCCN(C)C [T16, N,N-Dimethylhexadecylamine]
Time of peak concentration of 2° alkylamine metabolite [7]: 120 min
Factor by which BCFbaseline estimate exceeds empirical BCF or BAF [6]: 42

CCCCCCCCCCCC[N+](C)(C)C.[Cl-] [Q12]
Depletion / biotransformation in RT-S9 (in words) [3]: identical result

CCCCCCCCCCCC[N+](C)(C)Cc1ccccc1 [BAC12, Benzyldimethyldodecylammonium chloride]
HLM CLint,in vitro faster than RT-S9 CLint,in vitro ([8]; HLM vs present study RT-S9): approximately 100 times
CLint,in vitro corresponding to HLM half-life ([8]; from half-life of ref Seguin et al., 2019): 13.86 ml h^–1 mg protein^–1
In vitro half-life [2]: 3 min
CLint,in vitro ([1]; RT-S9, present study, tested individually): 0.14 ml h^–1 mg protein^–1
Depletion / biotransformation in RT-S9 assay (in words) [1]: significant depletion

CCCCCCCCCC[N+](C)(C)CCCCCCCCCC [DDAC, didecyldimethylammonium chloride]
Factor by which BCFbaseline estimate exceeds empirical BCF or BAF [6]: 420

CCCCCCCCCCCCCC[N+](C)(C)C.[Cl-] [Q14, N,N,N-Trimethyltetradecylammonium chloride]
Factor by which BCFbaseline estimate exceeds empirical BCF or BAF [6]: 33
Depletion / biotransformation in RT-S9 assay (in words) [1]: no significant biotransformation

CCCCCCCCCCCCCN [P13, Tridecylamine]
Factor by which BCFbaseline estimate exceeds empirical BCF or BAF [6]: 10
Predicted BCFbaseline [6]: 14,000 L kg^–1

CCCCCCCCCCCCCCCCN [P16, Hexadecylamine]
Concentration remaining, % of starting value [9]: 56.0 ± 1.3%
Factor by which BCFbaseline estimate exceeds empirical BCF or BAF [6]: 70
Depletion / biotransformation in RT-S9 assay (in words) [1]: No significant depletion; also recorded: no detectable biotransformation

CCCCCCCCCCN(C)C [T10, N,N-Dimethyldecylamine]
Time of peak concentration of 2° alkylamine metabolite [7]: 20 min
Clearance rate in mixture compared with single-compound assay (in words) [5]: not significantly different
Depletion / biotransformation in RT-S9 assay (in words) [1]: reduced below the limit of quantitation

CCCCCCCCCCCCCCCC[N+](C)(C)C.[Cl-] [Q16, N,N,N-Trimethylhexadecylammonium chloride]
Depletion / biotransformation in RT-S9 assay (in words) [1]: no significant biotransformation

CCCCCCCC[N+](C)(C)C.[Cl-] [Q8]
Depletion / biotransformation in RT-S9 (in words) [3]: identical result

CCCCCCCCCCCCCCCCNC [S16, N-Methylhexadecylamine]
1° alkylamine product present at last time point as % of removed parent [7]: 55%
CLint,in vivo lower in mixture than tested individually [5]: 70%
Factor by which BCFbaseline estimate exceeds empirical BCF or BAF [6]: 49

CCCCCCCCCCCCCCCCCCN(C)C [T18, N,N‐dimethyloctadecylamine]
Factor by which BCFbaseline estimate exceeds empirical BCF or BAF [6]: 128

CCCCCCCCCN(C)C [T9, N,N-Dimethylnonylamine]
CLint,in vivo lower in mixture than tested individually [5]: 43%
Depletion / biotransformation in RT-S9 assay (in words) [1]: reduced below the limit of quantitation

CCCCCCCCN [P8]
Depletion / biotransformation in RT-S9 (in words) [3]: no significant depletion

CCCCCCCCCCCCCC[N+](C)(C)Cc1ccccc1.[Cl-] [BAC14, Benzyldimethyltetradecylammonium chloride]
Depletion / biotransformation in RT-S9 assay (in words) [1]: No significant depletion

CCCCCCCCCCCCN [P12, Dodecylamine]
CLint,in vivo [3]: 37 ml h^–1 g liver^–1
Depletion / biotransformation in RT-S9 assay (in words) [1]: No significant depletion

CCCCCCCCCCCCNC [S12, N-Methyldodecylamine]
1° alkylamine product present at last time point as % of removed parent [7]: 25%
CLint,in vivo [3]: 162 ml h^–1 g liver^–1
CLint,in vivo lower in mixture than tested individually [5]: 50%

CCCCCCCCCC[N+](C)(C)C.[Br-] [Q10, N,N,N-Trimethyldecylammonium bromide]
Depletion / biotransformation in RT-S9 assay (in words) [1]: no significant biotransformation
